Reference: ChEMBL document CHEMBL1149611, “Anti-malarial activity of N6-modified purine analogues” (Bioorg Med Chem, 2007)

Experiments:
[1] = tested on: Plasmodium falciparum; assay: Antimalarial activity against drug-sensitive Plasmodium falciparum 3D7 after 24 hrs; type: functional, organism-based; settings: 3D7, 24 h
In short: (§1)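 [³H]hypoxanthine incorporation assay. Compounds dissolved in DMSO and serially diluted in assay medium, final DMSO ≤0.01%. P. falciparum culture at 0.5% parasitaemia (65-75% ring stage), 2.5% haematocrit. Incubated 24 h at 37 °C in 5% CO₂, then [³H]hypoxanthine (0.1 µCi/well) added for a further 24 h. Incorporated radioactivity counted by scintillation. IC50 obtained by curve fitting. Chloroquine diphosphate used as standard.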

[2] = tested on: Plasmodium falciparum; assay: Antimalarial activity against chloroquine,pyrimethamine-resistant Plasmodium falciparum K1 after 24 hrs; type: functional, organism-based; settings: K1, 24 h; in short: as §1
[3] = tested on: Plasmodium falciparum; assay: Antimalarial activity against chloroquine, pyrimethamine and cycloguanil-resistant Plasmodium falciparum VS1 after 24 hrs; type: functional, organism-based; settings: VS1, 24 h; in short: as §1
[4] = tested on: KB; assay: Cytotoxicity against human KB cells; type: functional
[5] = Selectivity index, ratio of CC50 for human KB cells to IC50 for Plasmodium falciparum 3D7; type: functional
[6] = Selectivity index, ratio of CC50 for human KB cells to IC50 for Plasmodium falciparum K1; type: functional
[7] = Selectivity index, ratio of CC50 for human KB cells to IC50 for Plasmodium falciparum VS1; type: functional
[8] = tested on: Plasmodium berghei; assay: Antiparasitemia activity against Plasmodium berghei infected mice (Mus musculus) at 30 mg/kg subcutaneous dose for 4 days; type: functional
In short: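 Male CD-1 outbred mice (20 g), infected intravenously with 2×10^6 P. berghei AS parasitized red cells, received subcutaneous 0.2 mL doses in 10% DMSO/0.05% Tween 80 in water at 2 h (day 0) and on days 1, 2, 3 and 4. Day-5 Giemsa blood smears were counted microscopically, and mean group parasitaemia was expressed as % inhibition versus untreated mice.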

[9] = tested on: Plasmodium berghei; assay: Antiparasitemia activity against Plasmodium berghei infected mice (Mus musculus) at 30 mg/kg peroral dose for 4 days; type: functional; settings: route oral
In short: (§2)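 Peters' suppressive test: 20 g male CD-1 mice were infected iv with 2×10^6 P. berghei AS-parasitized erythrocytes. Compound was dosed orally, 0.2 mL, in standard suspending formula (0.5% Na carboxymethylcellulose, 0.5% benzyl alcohol, 0.4% Tween 80, 0.9% NaCl) at 2 h and on days 1–4 post-infection. Parasitaemia was read microscopically from Giemsa films on day 5 as % inhibition relative to the untreated group's arithmetic mean.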

[10] = tested on: Plasmodium berghei; assay: Antiparasitemia activity against Plasmodium berghei infected mice (Mus musculus) at 100 mg/kg intravenous dose for 4 days; type: functional
In short: (§3)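 CD-1 outbred male mice (20 g) were infected intravenously with 2×10^6 P. berghei AS parasitized red cells. Drug in 5% dextrose was given iv, 0.2 mL, at 2 h (day 0) and on days 1, 2, 3 and 4 post-infection. Day-5 Giemsa-stained blood films were counted, and results were expressed as % inhibition of mean group parasitaemia versus the untreated group.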

[11] = tested on: Plasmodium berghei; assay: Antiparasitemia activity against Plasmodium berghei infected mice (Mus musculus) at 100 mg/kg peroral dose for 4 days; type: functional; settings: route oral; in short: as §2
[12] = tested on: Plasmodium berghei; assay: Antiparasitemia activity against Plasmodium berghei infected mice (Mus musculus) at 10 mg/kg intravenous dose for 4 days; type: functional; in short: as §3

SMILES | IC50 [1] [µM] | IC50 [2] [µM] | IC50 [3] [µM] | CC50 [4] [µM] | Ratio CC50/IC50 [5] | Ratio CC50/IC50 [6] | Ratio CC50/IC50 [7] | Activity [8] [%] | Activity [9] [%] | Activity [10] [%] | Activity [11] [%] | Activity [12] [%]
CON(C)c1nc(N)nc2c1ncn2[C@@H]1O[C@H](CO)[C@@H](O)[C@H]1O | > 306 | > 306 | > 306 | – | – | – | – | – | – | – | – | –
CON(C)c1ncnc2[nH]cnc12 | > 613 | > 613 | > 613 | – | – | – | – | – | – | – | – | –
NNc1ncnc2[nH]cnc12 | 23.1 | 22.1 | 18.8 | 49.3 | 2.1 | 2.2 | 2.6 | – | – | – | – | –
NNc1nc(N)nc2c1ncn2[C@@H]1O[C@H](CO)[C@@H](O)[C@H]1O | 10.2 | 10 | 12.2 | 1360 | 134 | 136 | 112 | 14 | 22.3 | 43.9 | 26.8 | –
c1ccc(NNc2ncnc3[nH]cnc23)cc1 | 19.3 | – | 19.8 | 167 | 8.64 | – | 8.43 | – | – | – | – | –
COc1cc([C@@H]2c3cc4c(cc3[C@H](O)[C@H]3COC(=O)[C@H]23)OCO4)cc(OC)c1OC [PODOFILOX] | – | – | – | 0.048 | – | – | – | – | – | – | – | –
CO/N=c1/[nH]cnc2[nH]cnc12 | 98.9 | 354 | > 606 | 1260 | 12.7 | 3.6 | 2.1 | – | – | – | – | –
Nc1nc2c(ncn2[C@@H]2O[C@H](CO)[C@@H](O)[C@H]2O)/c(=N\OCc2ccccc2)[nH]1 | 183 | – | 126 | – | – | – | – | – | – | – | – | –
NNc1ncnc2c1ncn2[C@@H]1O[C@H](CO)[C@@H](O)[C@H]1O | 13.3 | 7.48 | 7.92 | 2.26 | <1 | <1 | <1 | – | – | – | – | –
c1ccc(CO/N=c2/[nH]cnc3[nH]cnc23)cc1 | 400 | – | 352 | – | – | – | – | – | – | – | – | –
CO/N=c1/[nH]c(N)nc2c1ncn2[C@@H]1O[C@H](CO)[C@@H](O)[C@H]1O | 232 | 184 | 225 | 784 | 3.4 | 4.3 | 3.5 | – | – | – | – | –
CCc1nc(N)nc(N)c1-c1ccc(Cl)cc1 [PYRIMETHAMINE] | – | – | – | – | – | – | – | 100 | 100 | – | – | –
OC[C@H]1O[C@@H](n2cnc3/c(=N\O)[nH]cnc32)[C@H](O)[C@@H]1O | 11.6 | 6.9 | 8.56 | 44.3 | 3.8 | 6.4 | 5.2 | – | – | – | – | –
CO/N=c1/[nH]cnc2c1ncn2[C@@H]1O[C@H](CO)[C@@H](O)[C@H]1O | 11.4 | 20.6 | 9.87 | 6.16 | <1 | <1 | <1 | – | – | – | – | –
CON(C)c1ncnc2c1ncn2[C@@H]1O[C@H](CO)[C@@H](O)[C@H]1O | 21.8 | 12.5 | 25.2 | 15.3 | <1 | 1.2 | <1 | – | – | – | – | –
CN(N)c1nc(N)nc2[nH]cnc12 | > 558 | > 558 | > 558 | – | – | – | – | – | – | – | – | –
CN(N)c1ncnc2[nH]cnc12 | 508 | 478 | 419 | – | – | – | – | – | – | – | – | –
CN(N)c1ncnc2c1ncn2[C@@H]1O[C@H](CO)[C@@H](O)[C@H]1O | 72.7 | 35.4 | 22.5 | 101 | 1.4 | 2.9 | 4.5 | – | – | – | – | –
Nc1nc2[nH]cnc2/c(=N\O)[nH]1 | 27.8 | 9.03 | 16.8 | 45 | 1.6 | 5 | 2.7 | – | – | – | – | –
OC[C@H]1O[C@@H](n2cnc3/c(=N\OCc4ccccc4)[nH]cnc32)[C@H](O)[C@@H]1O | 13.2 | – | 14.2 | 889 | 67.6 | – | 62.6 | – | – | – | – | –
CO/N=c1/[nH]c(N)nc2[nH]cnc12 | 428 | 435 | > 555 | – | – | – | – | – | – | – | – | –
Nc1nc2c(ncn2[C@@H]2O[C@H](CO)[C@@H](O)[C@H]2O)/c(=N\O)[nH]1 | 16 | 10.8 | 13.3 | 281 | 17.5 | 25.9 | 21.1 | – | – | – | – | –
OC[C@H]1O[C@@H](n2cnc3c(NNc4ccccc4)ncnc32)[C@H](O)[C@@H]1O | 14.2 | – | 11 | 109 | 7.68 | – | 9.9 | – | – | – | – | –
CN(N)c1nc(N)nc2c1ncn2[C@@H]1O[C@H](CO)[C@@H](O)[C@H]1O | 2.27 | 3.6 | 0.29 | 1480 | 533 | 410 | 5008 | 28.3 | 12.3 | 14 | 4.8 | –
CCN(CC)CCCC(C)Nc1ccnc2cc(Cl)ccc12 (centres undefined) [CHLOROQUINE] | – | – | – | 187 | – | – | – | – | – | – | – | 100
NNc1nc(N)nc2[nH]cnc12 | 189 | 109 | 89.3 | 1000 | 5.3 | 9.2 | 11.2 | – | – | – | – | –
ONc1ncnc2[nH]cnc12 | 7.48 | 10.2 | 5.57 | 1490 | 199 | 146 | 267 | 1.8 | 3.9 | – | – | –
C=CCO/N=c1/[nH]cnc2c1ncn2[C@@H]1O[C@H](CO)[C@@H](O)[C@H]1O | 3.31 | – | 34 | – | – | – | – | – | – | – | – | –
